The nature of data set [1]: folding enthalpy; higher = less favourable; fluorescence melt of hairpins on a sequencing array, two-state fit. To be noted: sodium 0.088 M. In a few lines: (§1)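 Cy3 fluorescence of library hairpins on a sequenced MiSeq flow cell, with annealed Cy3 and quencher oligos, was imaged in 50 mM Na-HEPES pH 8.0, 25 mM NaCl in 2.5 °C steps up to 60 °C. Signals were normalised to pre-quench Cy3 and to control variants. Melting temperature and folding enthalpy came from bootstrapped two-state fits, inverse-variance combined over four replicates. Fitted temperatures were raised by 9.35 °C to match UV melts.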

Data set [2] can be described thus: melting temperature; fluorescence melt of hairpins on a sequencing array, two-state fit, raised by 9.35 °C to match UV melts. To be noted: sodium 0.088 M. In a few lines: as §1

Regarding GAACACGAAAGTGTTTC ((((((....))).))), in data set [1], the folding enthalpy was -12.4 kcal/mol. The Tm in data set [2] was determined as 52.9 °C.
For the sequence GAACAGCGAAAGCTATTC (((.(((....))).))), in data set [1], the folding enthalpy was -15.6 kcal/mol. In addition, in data set [2], the Tm was 34.7 °C.
Turning to GAACATGGAAACACGTTC ((((.((....)).)))), in data set [1], the folding enthalpy is -27.5 kcal/mol. The Tm in data set [2] is 33 °C.
On to GAACATGGAAACATGTCC (.(((((....))))).), for which, in data set [1], the folding enthalpy is -15.4 kcal/mol. Further, the Tm in data set [2] is 35.8 °C.
In the case of GAACATGGAAACATGTTC (((((((....))))))), in data set [1], the folding enthalpy was -43.3 kcal/mol. Besides, the Tm in data set [2] amounted to 56.2 °C.
For the sequence GAACCAGAAATGGTTC ((((((....)))))), the folding enthalpy in data set [1] is -33.6 kcal/mol. Also, in data set [2], the Tm was found to be 54.2 °C.
On to GAACCAGGAAACTGGTTC (((((((....))))))), for which the folding enthalpy in data set [1] is -45.1 kcal/mol. Also, the Tm in data set [2] is 62 °C.
Consider GAACCCGAAAGGGATTTC ((((((....)))..))), for which the folding enthalpy in data set [1] was -11.1 kcal/mol. Further, the Tm in data set [2] came out at 29.5 °C.
Regarding GAACCCGAAAGGGCGTTC ((((((....)))..))), the folding enthalpy in data set [1] was -11.9 kcal/mol. In data set [2], the Tm was found to be 33.7 °C.
With GAACCCGAAAGGGCTTC ((((((....))).))), the folding enthalpy in data set [1] is -15 kcal/mol. For the same sequence, in data set [2], the Tm was 46.3 °C.
For GAACGCCCGAAAGGGTTC (((..(((....)))))), in data set [1], the folding enthalpy is -10.8 kcal/mol. Besides, the Tm in data set [2] came to 30.3 °C.
Turning to GAACGCGAAAGCGCTTTC ((((((....)))..))), the folding enthalpy in data set [1] is -8.13 kcal/mol. In addition, in data set [2], the Tm stood at 29.7 °C.
Turning to GAACGCGAAAGCGGCTTC ((((((....)))..))), the folding enthalpy in data set [1] was -14.9 kcal/mol. The Tm in data set [2] was determined as 53.3 °C.
For the sequence GAACGCGAAAGCGGTTC ((((((....))).))), in data set [1], the folding enthalpy was -14.3 kcal/mol. Besides, the Tm in data set [2] stood at 57.3 °C.
Take GAACGCGAAAGCGTTTTC ((((((....)))..))): in data set [1], the folding enthalpy is -11.6 kcal/mol. The Tm in data set [2] is 56.6 °C.
Consider GAACGCGGAAACACGTTC (((((.(....).))))), for which the folding enthalpy in data set [1] is -45.6 kcal/mol. Moreover, in data set [2], the Tm is 48.1 °C.
For the sequence GAACGGGGAAACCTGTTC ((((.((....)).)))), in data set [1], the folding enthalpy is -32.4 kcal/mol. The Tm in data set [2] came out at 49 °C.
Turning to GAACTCGGAAACGAGCTC ((.((((....)))).)), the folding enthalpy in data set [1] was -19 kcal/mol. In addition, the Tm in data set [2] turned out to be 42.2 °C.
Regarding GAACTCGGAAACGAGTCC (.(((((....))))).), in data set [1], the folding enthalpy was -14.6 kcal/mol. Also, the Tm in data set [2] turned out to be 43.4 °C.
For GAACTCGGAAACGGGTTC ((((.((....)).)))) the same measures were -35.1 kcal/mol and 50.4 °C.
As for GAACTGAAAAGTTC (((((....))))), in data set [1], the folding enthalpy was -24.3 kcal/mol. Also, in data set [2], the Tm is 46.6 °C.
For GAACTGGGAAACCGGTTC ((((.((....)).)))) the same measures were -39.6 kcal/mol and 50.1 °C.
For the sequence GAACTGGGAAACTGGTTC ((((..(....)..)))), the folding enthalpy in data set [1] is -25.8 kcal/mol. Further, the Tm in data set [2] turned out to be 33.3 °C.
For GAAGAACCGAAAGGTTTC (((..(((....)))))), the folding enthalpy in data set [1] is -11.5 kcal/mol. In data set [2], the Tm was found to be 33 °C.
Regarding GAAGAAGGAAACTCCTTC ((((.((....)).)))), the folding enthalpy in data set [1] was -19.2 kcal/mol. Moreover, the Tm in data set [2] was found to be 30.7 °C.
For GAAGACGAAAGTCCTTTC ((((((....)))..))) the same measures were -11.6 kcal/mol and 29.6 °C.
As for GAAGACGAAAGTCGATTC ((((((....)))..))), the folding enthalpy in data set [1] is -24.1 kcal/mol. In data set [2], the Tm stood at 47.4 °C.
For the sequence GAAGACGAAAGTCTCTTC ((((((....)))..))), the folding enthalpy in data set [1] was -23.9 kcal/mol. Moreover, in data set [2], the Tm was 51.6 °C.
Turning to GAAGACGGAAACGCCTTC ((((.((....)).)))), the folding enthalpy in data set [1] was -26.5 kcal/mol. Also, the Tm in data set [2] stood at 45.6 °C.
For GAAGACGGAAACGTCTCC (.(((((....))))).) the same measures were -12.6 kcal/mol and 39.3 °C.
For GAAGATACGAAAGTATTC (((..(((....)))))) the same measures were -8.74 kcal/mol and 27.7 °C.
For GAAGCACGAAAGTGATTC (((.(((....))).))), the folding enthalpy in data set [1] was -35.1 kcal/mol. Also, the Tm in data set [2] stood at 60 °C.
As for GAAGCAGGAAACCGCTTC (((((.(....).))))), the folding enthalpy in data set [1] is -30.4 kcal/mol. Further, in data set [2], the Tm is 47.1 °C.
For GAAGCCGAAAGGCAATTC ((((((....)))..))) the same measures were -13.7 kcal/mol and 39.6 °C.
For GAAGCCGAAAGGCATTC ((((((....))).))) the same measures were -11.1 kcal/mol and 40.6 °C.
On to GAAGCCGGAAACAGCTTC (((((.(....).))))), for which the folding enthalpy in data set [1] is -29.2 kcal/mol. Besides, the Tm in data set [2] was 42.8 °C.
Consider GAAGCGCCGAAAGGCTTC (((..(((....)))))), for which, in data set [1], the folding enthalpy is -10.5 kcal/mol. Also, the Tm in data set [2] worked out at 32.3 °C.

The record behind these values is the array DNA melting data of Ke et al. (doi:10.1101/2024.01.08.574731).
